Sampled rows, rich in hits. Any-hit rate of the full collection: about 4.3%.
SR-BI uptake up: SR-BI HDL lipid transfer activation. CHO ldlA[mSR-BI] cells, DiI-HDL uptake fluorescence, 3 h; 100 = double the neutral-control signal. 0.096% of 320,000 active. activation, % at 12.5 µM. AID 504775;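 active = mean replicate activation of at least 60% and every replicate at or above 60%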;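 note: 0% = median plate neutral-control signal and 100% = twice that signal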
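system = CHO ldlA[mSR-BI] cells, LDL receptor-null, SR-BI overexpressing | medium = Ham's F12 with 0.5% BSA, HEPES 25 mM, pH 7.4 | probe or stimulus = DiI-HDL 10 µg/mL | compound dosing = single-point compound dose | incubation = compound exposure 3 h, 37 °C | technique = DiI fluorescence, bottom read | read-out = cell-associated DiI fluorescence as measure of HDL uptake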
CR mimetic SO: caloric restriction mimetics inhibiting age-related superoxide in yeast. S. cerevisiae aged cells, superoxide DHE fluorescence; active compounds read low. AID 2690. 0.18% of 330,000 active. superoxide response (% of plate mean), % at 10 µM;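 active = superoxide response under a set limit, about three screen SD below normal, cut at about 65% in these data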;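 note: yeast aged for seven days with compound at 30 °C before DHE staining; 100% = average MFI of all compound-treated wells on the plate with controls excluded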
AHR act: activators of human aryl hydrocarbon receptor | activation, % at 5 µM | 2.5% of 320,000 active | P35869 | AHR-responsive luciferase reporter cells, luminescence; in the data active = activation above about 47%;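 note: 0% = vehicle wells and 100% = reference agonist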
Hep lipid drop: modulators of hepatic lipid droplet formation; inhibition, % at 6.5 µM; 0.4% of 240,000 active; AML12 mouse hepatocytes, oleate lipid droplets, BODIPY imaging; AID 1656;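 active = lipid droplet intensity inhibited by at least 50%, with more than 500 cells counted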
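Assay system: AML12 mouse liver cells | Compound: 6.5 µM single-point dosing | Schedule: Overnight exposure | Technique: Fluorescence imaging, 20x objective, two fields per well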
SR-BI DiI inh: inhibitors of mouse SR-BI mediated HDL lipid uptake; inhibition, % at 12.5 µM; ldlA[mSR-BI] CHO cells, DiI-HDL uptake fluorescence, 3 h; AID 488896; 0.96% of 320,000 active;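 active = mean replicate inhibition of at least 70% and a set share of replicates each scoring 70 or more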;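 note: 0% = median of neutral control wells and 100% = median of positive control wells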
Target sequence (Q61009 whole entry, looked up): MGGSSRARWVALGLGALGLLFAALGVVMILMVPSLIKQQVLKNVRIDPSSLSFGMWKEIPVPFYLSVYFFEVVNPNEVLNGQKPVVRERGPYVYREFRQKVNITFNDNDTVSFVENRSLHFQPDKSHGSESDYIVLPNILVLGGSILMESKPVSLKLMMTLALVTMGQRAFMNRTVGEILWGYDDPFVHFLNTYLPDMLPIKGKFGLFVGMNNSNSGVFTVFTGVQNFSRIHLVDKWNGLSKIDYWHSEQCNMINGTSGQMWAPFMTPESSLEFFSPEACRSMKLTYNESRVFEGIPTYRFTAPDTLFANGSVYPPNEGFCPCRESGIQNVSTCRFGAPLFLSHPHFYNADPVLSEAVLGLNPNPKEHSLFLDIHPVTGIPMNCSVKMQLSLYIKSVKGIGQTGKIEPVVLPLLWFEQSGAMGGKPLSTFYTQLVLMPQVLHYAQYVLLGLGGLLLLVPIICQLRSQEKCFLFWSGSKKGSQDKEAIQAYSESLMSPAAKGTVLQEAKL
SMARCA2 act: increases SMARCA2 function in MMTV reporter cells; MG213 cells, MMTV-luciferase reporter, dexamethasone, overnight; activation, % at 9.1 µM; 1% of 370,000 active; AID 652017; in the data active = activation above about 7.8%;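 note: 0% = vehicle wells and 100% = reference activator wells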
SMARCA2 conf: SMARCA2 activation, confirmation screen | shares compounds with SMARCA2 act | MG213 cells, MMTV-luciferase with dexamethasone, luminescence, overnight; MG213 cells expressing E1A, Rb sequestered; DMSO wells 0%, reference activator 100% | activation, % at 9.1 µM | 30% of 3,500 active | AID 652260;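 active = activation above its plate's cutoff, the mean activation of tested wells plus 3 SD, cut at about 7.9% in these data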
GAL4-VP16 Luc: counter-screen for SMARCA2 activators: GAL4-VP16 luciferase reporter activation; shares compounds with SMARCA2 act; HEK293 GAL4-VP16 pG5luc reporter, luciferase luminescence; scaled: DMSO wells 0%, SAHA wells 100%; activation, % at 9.1 µM; 41% of 3,500 active; AID 686939;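 active = activation above the solvent-only control well mean plus 3 SD, averaged across control plates, cut at about 5.2% in these data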
* hit, by the source's call; / = not tested or not shown.

SMILES	SR-BI uptake up	CR mimetic SO	AHR act	Hep lipid drop	SR-BI DiI inh	SMARCA2 act	SMARCA2 conf	GAL4-VP16 Luc
O=C(CSc1nc(-c2ccccc2)cc(C(F)(F)F)n1)NCc1ccco1	-22.5	91.1	1.5	-2.5	22.5	4.7	/	/
COc1ccc(OCCC(=O)OCC(=O)NCc2ccccc2)cc1	16.6	97.0	-1.2	-23.3	-16.6	9.8*	-1.0	1.8
N#Cc1ccc(OCCCN2CCC(C(O)(c3ccccc3)c3ccccc3)CC2)cc1	/	/	/	/	/	-0.5	/	/
Cc1ccc(-n2c(Cc3cccs3)nnc2SCc2ccc(C#N)cc2)cc1	/	/	/	/	/	-3.3	/	/
OCn1c2ccccc2c2ccccc21	17.2	97.4	14.7	0.6	-17.2	-2.2	/	/
O=C(O)c1cc(-c2ccc3ccccc3n2)nc2ccccc12	4.8	174.3	12.2	5.3	-4.8	13.2*	3.2	7.7*
O=C(Nc1ccc(Cl)c(Cl)c1)C1CCCN(c2nnc(-n3cccc3)s2)C1 (stereo unspecified)	/	/	/	/	/	-4.9	/	/
O=C(/C=C/Nc1cccc(C(F)(F)F)c1)c1ccco1	-2.1	95.0	5.0	-3.7	2.1	8.7*	9.2*	8.5*
O=C(c1ccc(C#Cc2ccccc2)cc1)N1CCC(O)CC1	/	/	/	/	/	1.1	/	/
CCN(CC)CCN1C(=O)c2cccc3cc(N)cc(c23)C1=O	-14.3	92.5	16.9	-58.5	14.3	11.5*	26.1*	2.0
COc1ccc(/C=N\NC(=O)CN2CCN(Cc3ccccc3)CC2)cc1OCc1ccccc1	/	/	/	/	/	-5.5	/	/
COCC(=O)N1CCC(C(=O)NCC2COc3ccccc3O2)CC1 (stereo unspecified)	/	/	/	/	/	-0.8	/	/
O=C(O)c1ccc(N/N=C/c2cc3ccccc3nc2Cl)cc1	/	108.6	28.1	-16.8	/	13.3*	7.5	12.4*
Cn1cc(Br)c(C(=O)Nc2sc3c(c2C(N)=O)CCC3)n1	-15.4	100.1	12.5	4.3	15.4	8.7*	2.0	6.7*
C=CCCC1CN(Cc2ccc(OC)cc2)S(=O)(=O)c2c(cccc2N2CCCC2)O1 (stereo unspecified)	/	/	/	/	/	-4.2	/	/
CS(=O)(=O)c1ccc2nc(NC(=O)c3ccco3)sc2c1	5.6	96.7	4.1	-4.5	-5.6	9.9*	10.9*	11.9*
COCc1[nH]nc2c1C(c1ccccc1)NC2=O (stereo unspecified)	/	/	/	/	/	-6.1	/	/
C/C(=N\NC(=O)c1ccn(C)n1)c1cccc(NC(=O)c2ccc(C)s2)c1	-53.7	92.1	13.0	1.0	53.7	15.6*	8.0*	6.0*
COc1ccccc1/C=N/NC(=O)C(=O)N1CCN(c2ccccc2OC)CC1	-0.4	95.1	5.2	33.9	0.4	10.1*	-1.1	-0.6
O=C(CSc1nnc(-c2cccnc2)n1-c1ccccc1)Nc1ccc2c(c1)OCCO2	/	/	/	/	/	0.6	/	/
COc1cc(C=NN=c2sc3ccccc3n2C)ccc1OCCO	/	/	/	/	/	11.0*	10.2*	11.8*
C/C(=N/NC(=O)c1ccco1)c1cccc(NC(=O)c2ccc(C)s2)c1	-33.3	104.1	21.0	22.8	33.3	6.4	/	/
Cc1nc(COC(=O)c2c(C)nn(-c3ccccc3)c2C)cs1	-26.2	98.5	-2.1	/	26.2	9.1*	10.4*	3.2
O=C(CCn1nnc(-c2cccs2)n1)N1CCCCC1	/	/	/	/	/	9.0*	3.3	-1.1
COc1ccc(-c2oc3ccc(N4CCOCC4)cc3c2/C=C/c2ccc(OC)c(OC)c2)cc1	-12.9	102.1	33.3	17.8	12.9	1.1	/	/
COc1ccc(Nc2nc3ccc(OC)cc3s2)cc1	-9.9	104.8	-2.7	-1.6	9.9	3.1	/	/

Assay outcomes deposited in PubChem by several laboratories.
